PAD4 inh: PAD4 (human) enzyme inhibition. 0.41% of 330,000 active. recombinant PAD4, RCA probe fluorescence polarization. inhibition, % at 6.36 µM;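 active = percent inhibition above a cutoff equal to the mean of all tested compounds plus 3 SD, cut at about 15% in these data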
GSTO1 counter: GSTO1 inhibition, counter-screen for RBBP9 inhibitors; recombinant GSTO1, activity-based probe fluorescence polarization; inhibition, % at 5.96 µM; 1.1% of 300,000 active; AID 1974;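 active = inhibition above the campaign mean inhibition plus 3 SD, cut at about 35% in these data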
Target sequence (P78417 whole entry, looked up): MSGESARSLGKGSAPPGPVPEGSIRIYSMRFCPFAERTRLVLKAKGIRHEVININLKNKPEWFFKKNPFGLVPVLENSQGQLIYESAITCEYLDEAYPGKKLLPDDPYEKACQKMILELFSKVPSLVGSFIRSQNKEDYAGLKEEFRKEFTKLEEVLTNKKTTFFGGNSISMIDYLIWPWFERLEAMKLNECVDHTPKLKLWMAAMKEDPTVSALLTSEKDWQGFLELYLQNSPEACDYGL
PRMT1 FP inh: inhibitors of human PRMT1; recombinant PRMT1, activity-based probe fluorescence polarization; 1.3% of 370,000 active; Q99873; inhibition, % at 2.79 µM;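 active = inhibition above about 21% made by adding two undisclosed values, limit read from the data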
Target sequence (Q99873 whole entry, looked up): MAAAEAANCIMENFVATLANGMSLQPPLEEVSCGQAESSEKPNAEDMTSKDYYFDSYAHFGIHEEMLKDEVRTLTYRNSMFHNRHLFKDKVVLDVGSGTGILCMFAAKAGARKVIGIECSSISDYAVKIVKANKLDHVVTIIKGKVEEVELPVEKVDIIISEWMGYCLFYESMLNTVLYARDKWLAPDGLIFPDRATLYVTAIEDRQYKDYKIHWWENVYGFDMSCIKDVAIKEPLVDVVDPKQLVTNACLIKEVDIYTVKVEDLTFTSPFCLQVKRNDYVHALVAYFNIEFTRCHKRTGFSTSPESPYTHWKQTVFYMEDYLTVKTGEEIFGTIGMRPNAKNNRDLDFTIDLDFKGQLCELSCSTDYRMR
E coli Lon inh: inhibitors of E. coli Lon protease; purified E. coli Lon protease, fluorescence polarization; 0.42% of 360,000 active; inhibition, % at 7.94 µM; P0A9M0; in the data active = inhibition above about 13%, passing the limit was not always enough
TDP2 inh: blocks human TDP2 phosphodiesterase activity. O95551. recombinant TDP2, T5PNP hydrolysis, p-nitrophenol absorbance 415 nm. inhibition, % at 12.8 µM. 0.34% of 370,000 active;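 active = inhibition above the mean of all tested compounds plus 3 SD, set per campaign, cut at about 25% in these data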
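System – recombinant human TDP2 · Quantity – TDP2 enzyme at 120 nM final · Doses – single concentration, 12.8 µM nominal, with 1% DMSO · Incubation – 2 h at 37 °C · Measured by – epi absorbance of p-nitrophenol freed from T5PNP by hydrolysis · Read-out – % inhibition relative to enzyme-containing and enzyme-free wells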
eLon confirm: E. coli Lon inhibition confirmation; purified E. coli Lon, fluorescence polarization; shares compounds with E coli Lon inh; 31% of 1,400 active; inhibition, % at 7.94 µM; AID 602230; in the data active = inhibition above about 16%
PRMT1 inh conf: confirmation of human PRMT1 inhibitors; inhibition, % at 2.79 µM; recombinant His-PRMT1, activity-based probe fluorescence polarization; 42% of 3,300 active; shares compounds with PRMT1 FP inh; AID 687036;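 active = mean inhibition across replicates above the hit cutoff derived for the earlier primary screen, cut at about 22% in these data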
TDP2 confirm: human TDP2 inhibition, confirmation | shares compounds with TDP2 inh | recombinant human TDP2, absorbance read-out | inhibition, % at 12.8 µM | 22% of 1,100 active | AID 743263; in the data active = inhibition above about 25%
Each line names hits and unclear results; the compound was inactive in the other large screens (follow-up assays come after a bar, where shown). This is a sample that favours compounds with a hit; in the whole collection about 2.5% have one here.

O=C1CCNc2ccc(-c3ccccc3)cc21	PRMT1 FP inh 74.9, E coli Lon inh 72.5 | eLon confirm active | PRMT1 inh conf 79.2
O=C(NCc1ccc(F)cc1)c1cc(C2CCCCN2C(=O)CCc2ccccc2)on1 (centres undefined)	none (no result: PAD4 inh, GSTO1 counter)
[N-]=C=C1C(=O)NC(=O)C([n+]2ccc(-c3ccncc3)cc2)C1c1ccccc1C(F)(F)F (centres undefined)	none
COC(=O)[C@]12CCCCC=C1N(Cc1ccc(OC)cc1)C(=O)[C@@H]2CC(=O)N1CCCC1	none (no result: PAD4 inh, GSTO1 counter, E coli Lon inh)
CN(C)/C=C1\C=C2C(=O)c3ccccc3N2C1=O	PRMT1 FP inh 111, E coli Lon inh 93 | eLon confirm inactive | PRMT1 inh conf 54
O=C1c2ccccc2C(=O)c2c(O)c(O)cc(O)c21	PAD4 inh 96, PRMT1 FP inh 27, E coli Lon inh active (no result: GSTO1 counter) | eLon confirm active | PRMT1 inh conf inactive
O=[N+]([O-])c1cc(C2Nc3cccc4cccc(c34)N2)ccc1Cl	none
CC1CCCCN1S(=O)(=O)c1cccc(S(=O)(=O)N2CCOCC2)c1 (centres undefined)	none
COc1ccccc1NC(=O)CCCCC(=O)Nc1ccccc1OC	none
NC(=O)C[n+]1cccc2ccccc21	PRMT1 FP inh 55, E coli Lon inh 57 | eLon confirm 40 | PRMT1 inh conf inactive
COc1cccc2c1C(=O)c1c(O)c3c(c(O)c1C2=O)C[C@@](O)(C(C)=O)C[C@@H]3O[C@H]1C[C@H](N)[C@H](O)[C@H](C)O1	PRMT1 FP inh 162.5, E coli Lon inh active (no result: PAD4 inh, GSTO1 counter) | eLon confirm active | PRMT1 inh conf 168.9
Cc1cc2nc3c(=O)[nH]c(=O)[nH]c3nc2c([N+](=O)[O-])c1N	PRMT1 FP inh 79, E coli Lon inh 95 (no result: PAD4 inh, GSTO1 counter) | eLon confirm 182 | PRMT1 inh conf 112
O=S(=O)(c1ccccc1)N1CCN(Cc2ccccc2)c2ccccc21	E coli Lon inh 34.1 (no result: PAD4 inh, GSTO1 counter) | eLon confirm inactive
NC(=O)COC(=O)C1c2ccccc2Oc2ccccc21	none
O=S(=O)(Nc1ccc(O)c(NS(=O)(=O)c2ccccc2)c1)c1ccccc1	PRMT1 FP inh 31, E coli Lon inh 18 | eLon confirm inactive | PRMT1 inh conf inactive
CC(C)(C)OC(=O)N1CCC(N[C@@H](Cc2ccccc2)C(=O)NCCc2c[nH]c3ccccc23)(C(=O)NC2CCCCC2)CC1	none (no result: PAD4 inh, GSTO1 counter, E coli Lon inh)
Nc1ccc2c3c(cccc13)-c1ccccc1-2	PRMT1 FP inh 58, E coli Lon inh 189 (no result: PAD4 inh, GSTO1 counter) | eLon confirm active | PRMT1 inh conf 61
COc1ccc(NC(=O)OCCN2CCCC23CCC(c2ccccc2)CC3)cc1 (centres undefined)	none (no result: PAD4 inh, GSTO1 counter, E coli Lon inh)
CCC(=O)N1CCc2cc(Br)c(S(=O)(=O)NCc3ccccc3OC)cc21	none (no result: PAD4 inh, GSTO1 counter, E coli Lon inh)
CCOc1ccc(N2C(=O)CC(N)C2=O)cc1 (centres undefined)	PRMT1 FP inh 75.7, E coli Lon inh 18.2 | eLon confirm inactive | PRMT1 inh conf 51.0
C=CCN(CC#Cc1ccccc1)Cc1ccc2c(c1)OCO2	none (no result: PAD4 inh, GSTO1 counter, E coli Lon inh)
CCCCNC(=O)c1c(C)cc(=O)oc1C	none
O=C(OC12CCCN(C1)/C(=C/c1ccc(Cl)cc1)C2)c1ccc(F)cc1 (centres undefined)	none (no result: PAD4 inh, GSTO1 counter, E coli Lon inh)
C=CCn1c(SCC(=O)Nc2ccccc2-c2ccccc2)nnc1-c1ccccc1	none (no result: PAD4 inh, GSTO1 counter, E coli Lon inh)
Nc1cc2nc[nH]c2cc1N	E coli Lon inh 17.8 (no result: PAD4 inh, GSTO1 counter) | eLon confirm inactive
Oc1ccc2nnc3c(Br)cnn3c2c1	PRMT1 FP inh 50, E coli Lon inh 134 | eLon confirm 144 | PRMT1 inh conf 50
CC1=CC(C)(C)Nc2ccc(OC(=O)C(Cc3ccccc3)N3C(=O)c4ccccc4C3=O)cc21 (centres undefined)	none
COc1cc(C(=O)N/N=C/c2sc(N3CCOCC3)nc2-c2ccccc2)cc(OC)c1OC	E coli Lon inh 17.0 | eLon confirm inactive
O=C1C2CC=C(Cl)CC2C(=O)N1CCc1ccccc1 (centres undefined)	PRMT1 FP inh 24.1, E coli Lon inh 25.3 | eLon confirm 47.9
CCC1(c2ccccc2)NC(=O)N(CC(=O)Nc2ccc(OC)nc2)C1=O (centres undefined)	PRMT1 FP inh 58, E coli Lon inh 112 | eLon confirm 105 | PRMT1 inh conf 55
CC(=O)OCCn1c2nc(=O)[nH]c(=O)c-2nc2cc(C)c(C)cc21	PRMT1 FP inh 159, E coli Lon inh active (no result: PAD4 inh, GSTO1 counter) | eLon confirm active | PRMT1 inh conf 150
Cn1c(=NC(=O)CS(=O)(=O)c2ccccc2)sc2cc(F)ccc21	none (no result: PAD4 inh, GSTO1 counter)
CSc1ccccc1NC(=O)c1ccccc1	none
CC(Nc1cccc2ccccc12)C(=O)N/N=C/c1ccccn1 (centres undefined)	PRMT1 FP inh 25, E coli Lon inh 24, TDP2 inh 26 | eLon confirm inactive | TDP2 confirm inactive
O=S(=O)(c1ccccc1)N1CCN(Cc2ccccc2)CC1	none
COc1ccc2c(c1)cc1c(=O)n(CC(=O)NCCCN3CCOCC3)nc(C)n12	none
COc1ccc(N2C(=O)c3cccc4c(N(C)CCO)ccc(c34)C2=O)cc1	PRMT1 FP inh 28.9, E coli Lon inh 66.7 (no result: PAD4 inh, GSTO1 counter) | eLon confirm 21.7 | PRMT1 inh conf 23.5
CSCCC(NC(=O)COc1ccccc1)C(=O)NCCOc1ccccc1 (centres undefined)	none (no result: GSTO1 counter)
CCOc1cc(C(c2c(O)nc(SC)[nH]c2=O)c2c(O)nc(SC)[nH]c2=O)ccc1O	PRMT1 FP inh 49, E coli Lon inh 49 | eLon confirm 41 | PRMT1 inh conf 41
COc1cccc2c1C(=O)c1c(O)c3c(c(O)c1C2=O)CC(O)(C(=O)CO)CC3OC1CC(N(C)C)C(O)C(C)O1 (centres undefined)	PRMT1 FP inh 192.9, E coli Lon inh active (no result: PAD4 inh, GSTO1 counter) | eLon confirm active | PRMT1 inh conf 148.1
O=C1NC2c3c(I)sc(I)c3C(=O)C2O1 (centres undefined)	PRMT1 FP inh 47.2, E coli Lon inh 105.2 (no result: PAD4 inh, GSTO1 counter) | eLon confirm 16.6 | PRMT1 inh conf inactive
CCCCOC(=O)c1ccc(NC(=O)CSC2=Nc3ccccc3C3CC=NN23)cc1 (centres undefined)	none
